Consider three compounds from ChEMBL document CHEMBL3124882, “Semi-synthesis of acylated triterpenes from olive-oil industry wastes for the development of anticancer and anti-HIV agents” (Eur J Med Chem, 2014).

pIC50: −log10 of the molar value. Active and inactive are the calls of the source. The rule behind the calls is not given here.

The target in one assay is Protease (Human immunodeficiency virus 1, UniProt Q9YQ12). Description: Inhibition of HIV1 recombinant protease expressed in Escherichia coli using Abz-Ala-Arg-Val-Nle-Tyr(NO2)-Glu-Ala-Nle-NH2 as substrate by FRET assay.
Chain of Protease (Q9YQ12 whole entry): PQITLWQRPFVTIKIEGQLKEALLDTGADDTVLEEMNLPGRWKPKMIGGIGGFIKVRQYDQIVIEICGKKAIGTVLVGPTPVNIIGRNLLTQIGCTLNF
The subject of assay [1] is B16-F10. Kind of assay: Induction of apoptosis in mouse B16F10 cells assessed as early apoptotic cells at 2 X IC50 after 72 hrs by annexin V-FITC/propidium iodide staining-based FACS analysis (reference value: 3.9 +/- 0.4%). The format is functional. On the technique in general: Flow cytometry measures light scatter and fluorescence of single cells or particles in a stream.

Assay [2] has as its system B16-F10. Description: Induction of ROS generation in mouse B16F10 cells at IC50 to 2 X IC50 after 72 hrs by rhodamine123/propidium iodide staining-based FACS analysis. Format: functional, cell-based. In short, it runs like this: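 B16F10 cells, 11·10^4 per well, treated 72 h at IC50 or 2×IC50, then given fresh medium with dihydrorhodamine 123 at a final 5 µg/mL for 30 min. Cells washed, resuspended in PBS and read by flow cytometry for Rh123 and PI fluorescence (excitation 500 nm, emission 536 nm). Rh123+ cells scored ROS-positive regardless of PI. Three experiments in duplicate, mean ± S.E.M.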

In assay [3] the test system is B16-F10. Kind of assay: Induction of apoptosis in mouse B16F10 cells assessed as early apoptotic cells at IC50 after 72 hrs by annexin V-FITC/propidium iodide staining-based FACS analysis (reference value: 3.9 +/- 0.4%). Format: functional.
For assay [4], the system named is B16-F10. Description: Induction of apoptosis in mouse B16F10 cells assessed as total apoptotic cells at IC50 after 72 hrs by annexin V-FITC/propidium iodide staining-based FACS analysis (reference value: 13.7 +/- 2.7%). Format: functional.
The subject of assay [5] is B16-F10. Description: Cytotoxicity against mouse B16F10 cells after 72 hrs by MTT assay. The format is functional, cell-based. Particulars: B16-F10, 72 h. In short, it runs like this: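 B16F10 cells (DMEM, 2 mM glutamine, 10% heat-inactivated FCS, penicillin/streptomycin; subconfluent) seeded at 11·10^3 per well and exposed to 0–80 µg/mL for 72 h. Compounds were diluted from a 10 mg/mL stock in 50% DMSO/PBS. MTT 0.5 mg/mL for 2 h, formazan dissolved in DMSO, absorbance at 550 nm. Viability is relative to untreated controls; IC50 from four assays of six replicates, mean ± S.E.M.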

The test system of assay [6] is B16-F10. Description: Induction of apoptosis in mouse B16F10 cells assessed as total apoptotic cells at 2 X IC50 after 72 hrs by annexin V-FITC/propidium iodide staining-based FACS analysis (reference value: 13.7 +/- 2.7%). Format: functional.
The test system of assay [7] is B16-F10. Description: Induction of apoptosis in mouse B16F10 cells assessed as late apoptotic cells at IC50 after 72 hrs by annexin V-FITC/propidium iodide staining-based FACS analysis (reference value: 9.8 +/- 2.2%). The format is functional.
Assay [8] relates to B16-F10. Description: Induction of apoptosis in mouse B16F10 cells assessed as normal cells at 2 X IC50 after 72 hrs by annexin V-FITC/propidium iodide staining-based FACS analysis (reference value: 77.9 +/- 1.5%). The format is functional.
The subject of assay [9] is B16-F10. Description: Induction of apoptosis in mouse B16F10 cells assessed as necrotic cells at IC50 after 72 hrs by annexin V-FITC/propidium iodide staining-based FACS analysis (reference value: 4.0 +/- 0.6%). The format is functional.
In assay [10] the test system is B16-F10. Description: Induction of apoptosis in mouse B16F10 cells assessed as late apoptotic cells at 2 X IC50 after 72 hrs by annexin V-FITC/propidium iodide staining-based FACS analysis (reference value: 9.8 +/- 2.2%). Format: functional.
For assay [11], the system named is B16-F10. Kind of assay: Induction of apoptosis in mouse B16F10 cells assessed as necrotic cells at 2 X IC50 after 72 hrs by annexin V-FITC/propidium iodide staining-based FACS analysis (reference value: 4.0 +/- 0.6%). The format is functional.
Assay [12] concerns B16-F10. Kind of assay: Induction of apoptosis in mouse B16F10 cells assessed as normal cells at IC50 after 72 hrs by annexin V-FITC/propidium iodide staining-based FACS analysis (reference value: 77.9 +/- 1.5%). The format is functional.

In the case of `CCCCCC(=O)O[C@@H]1C[C@]2(C)[C@H]3CC=C4[C@@H]5CC(C)(C)CC[C@]5(C(=O)O)CC[C@@]4(C)[C@]3(C)CC[C@H]2C(C)(C)[C@H]1O`, the negative logarithm of the IC50 (pIC50) on Protease was 3.91; with B16-F10 [5], 4.46. Also, the Activity was found to be 62.7% with B16-F10 [1]; 42.4% with B16-F10 [3]; 61.4% in the assay with B16-F10 [4]; 80.2% with B16-F10 [6]; 19% in the assay with B16-F10 [7]; 18.9% in the assay with B16-F10 [8]. Further, the Activity with B16-F10 [9] was found to be 3.9%; in the assay with B16-F10 [10] it was 17.5%; in the assay with B16-F10 [11], 1.1%; in the assay on B16-F10 [12], 34.8%. For the same compound, the outcome in the assay on B16-F10 [2] was Active.
`CC1(C)CC[C@]2(C(=O)OCc3ccccc3)CC[C@]3(C)C(=CC[C@@H]4[C@@]5(C)C[C@@H](OC(=O)c6ccccc6C(=O)O)[C@H](O)C(C)(C)[C@@H]5CC[C@]43C)[C@@H]2C1`: the figures for the pIC50 on Protease and in the assay on B16-F10 [5] were 6.10 and 4.14, respectively. The Activity with B16-F10 [1] came to 43.6%; in the assay on B16-F10 [3], 42.2%; in the assay with B16-F10 [4], 64.7%; with B16-F10 [6], 89.7%; in the assay on B16-F10 [7], 22.5%; in the assay with B16-F10 [8], 2.9%. In addition, the Activity with B16-F10 [9] stood at 2.5%; in the assay with B16-F10 [10], 46.2%; in the assay on B16-F10 [11], 7.5%; in the assay with B16-F10 [12], 32.8%. Moreover, the outcome in the assay on B16-F10 [2] was inactive.
Turning to `CC1(C)CC[C@]2(C(=O)OCc3ccccc3)CC[C@]3(C)C(=CC[C@@H]4[C@@]5(C)CC[C@H](OC(=O)c6ccccc6C(=O)O)C(C)(C)[C@@H]5CC[C@]43C)[C@@H]2C1`, the pIC50 is 6.40 on Protease and 4.57 in the assay on B16-F10 [5]. Moreover, the Activity with B16-F10 [1] amounted to 66.9%; with B16-F10 [3] it was 64.3%; in the assay with B16-F10 [4] it was 94.6%; in the assay with B16-F10 [6], 95.4%; in the assay on B16-F10 [7], 30.3%; in the assay with B16-F10 [8], 3.7%. Besides, the Activity in the assay on B16-F10 [9] is recorded as 1.5%; in the assay on B16-F10 [10], 28.5%; in the assay on B16-F10 [11], 1%; in the assay on B16-F10 [12], 3.9%. Also, in the assay with B16-F10 [2], the outcome was inactive.

Broadly, the pIC50 is −log10 of the IC50, conventionally taken in molar units.
